Where a name gives a salt, the structure may show the parent alone.

The text below walks through data of PMC11381611 (Heliyon, 2024).

One data set has as its system Adr-induced arrhythmias. Put plainly: Adr-induced arrhythmia in rats, electrocardiography. It counts as in vivo, rat. Particulars: prophylactic administration, rats with Adr-induced arrhythmia; Fig. 5. In outline:
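Rats (8 per group) got test compound intragastrically once daily for 14 days (5.19, 10.39 or 20.77 g/kg/d), metoprolol tartrate […], or saline 5 mL/kg/d. 30 min after the last dose, rats were anaesthetised i.p. with 0.6 % nembutal (30 mg/kg) and lead II ECG recorded at 50 mm/s. Adrenaline was given by tail vein as cumulative boluses (8, 16, 32, 64, 128) at 10-min intervals or until death. Read-outs were QRS duration and QTc = QT/√RR, as mean ± s.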
As for `COCCc1ccc(OCC(O)CNC(C)C)cc1` (centres unmarked) [Meto, metoprolol tartrate], the QRS interval result is reported as “no significant effect” and the QTc interval entry is “shortened”.

Test system in a further data set: not given
Test: not given
Particulars: rat, plasma, po, 10.39 g/kg/day. Format: in vivo.
Compound `COc1ccc(-c2cc(=O)c3c(OC)c(OC)c(OC)c(OC)c3o2)cc1OC` [nobiletin] came in with an AUC(0-inf) of 9921 ± 87.6 ng·h/mL, an AUC(0-t) of 9892 ± 40.7 ng·h/mL, a Cmax of 2869 ± 22.6 ng/mL and an MRT inf of 3.28 ± 0.19 h. Further, the MRT last worked out at 3.24 ± 0.11 h and the half-life was 6.32 ± 0.89 h.
On to `COc1cc2c(cc1OC)[C@@H]1Cc3ccc(OC)c(OC)c3CN1CC2` [tetrahydropalmatine], for which the AUC(0-inf) worked out at 881 ± 47.2 ng·h/mL, the AUC(0-t) is 849 ± 54.3 ng·h/mL, the Cmax worked out at 421 ± 97.7 ng/mL and the MRT inf turned out to be 3.66 ± 0.54 h. This compound gave an MRT last of 2.91 ± 0.54 h and a half-life of 3.26 ± 1.13 h.
Consider `O=C1C[C@@H](c2ccc(O[C@@H]3O[C@H](CO)[C@@H](O)[C@H](O)[C@H]3O)cc2)Oc2cc(O)ccc21` [liquiritin], for which the AUC(0-inf) amounted to 747 ± 83.6 ng·h/mL, the AUC(0-t) was 708 ± 49.2 ng·h/mL, the Cmax amounted to 142 ± 8.69 ng/mL and the MRT inf is 10.7 ± 5.65 h. Also, the MRT last stood at 6.75 ± 0.84 h and the half-life was 7.14 ± 2.06 h.
`O=c1c(-c2ccc(O)cc2)coc2c([C@@H]3O[C@H](CO)[C@@H](O)[C@H](O)[C@H]3O)c(O)ccc12` [puerarin]: the AUC(0-inf) stood at 615 ± 87.4 ng·h/mL, the AUC(0-t) was 603 ± 69.4 ng·h/mL, the peak level (Cmax) was 145 ± 17 ng/mL and the MRT inf was found to be 4.76 ± 1.55 h. This compound gave an MRT last of 4.19 ± 0.83 h and a half-life of 7.06 ± 4.39 h.
Compound `O=C(O)/C=C/c1ccccc1` [cinnamic acid] displayed an AUC(0-inf) of 7693 ± 68.4 ng·h/mL, an AUC(0-t) of 2010 ± 73.3 ng·h/mL, a Cmax of 800 ± 142 ng/mL and an MRT inf of 2.48 ± 2.81 h. This compound gave an MRT last of 2.64 ± 1.31 h and a half-life of 4.78 ± 1.67 h.
Take `C[n+]1cccc(C(=O)[O-])c1` [trigonelline]: the AUC(0-inf) came to 3890 ± 60.4 ng·h/mL, the AUC(0-t) turned out to be 3860 ± 46.4 ng·h/mL, the Cmax is 1170 ± 39.8 ng/mL and the MRT inf was determined as 4.53 ± 0.33 h. This compound also had an MRT last of 4.18 ± 0.19 h and a half-life of 2.58 ± 0.24 h.
Compound `COc1ccc2cc3[n+](cc2c1OC)CCc1cc2c(cc1-3)OCO2` [berberine] showed an AUC(0-inf) of 162 ± 12.8 ng·h/mL, an exposure AUC(0-t) of 91.1 ± 52.9 ng·h/mL, a Cmax of 30.9 ± 28.6 ng/mL and an MRT inf of 14.7 ± 7.88 h. The compound also gave an MRT last of 4.26 ± 0.61 h and a half-life of 11.9 ± 5 h.

One may read the AUC(0-inf) as total exposure, with the tail of the curve extrapolated. Low values mean low exposure, high ones high exposure. Usually AUC(0-t) stands for exposure summed from dosing to a finite time, without extrapolation to infinity. Usually Cmax stands for the peak of the concentration-time curve. Broadly, the MRT inf is a mean duration of stay, worked out from the concentration-time curve. Usually MRT last stands for a mean duration of stay, worked out from the concentration-time curve. By half-life is commonly meant the time needed for the level to fall by half in the phase considered. Low values mean rapid decline, high ones slow decline.
